In publication PMC4445677 (Journal of the American Chemical Society, 2014):
“Also recorded” adds a separate entry of the source.

Columns and labels:
WT-ARTD6 = conditions: up to 250 μM
[1] = test system: nuclear extracts from human embryonic kidney (HEK) 293T cells; assay: Labeling of ADP-ribosylation protein targets in nuclear extracts; assay type: biochemical; conditions: HEK 293T nuclear extracts; for protein labeling in nuclear extracts, NAD+ analogue alone: endogenous ARTDs only, 5-Et-6-a-NAD+ 250 μM, 6-a-NAD+ 100 μM
In short: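 Nuclear extracts from human HEK 293T cells are treated with a modified NAD+ analogue (250 μM), either alone or with added KA-ARTD1. Parent 6-a-NAD+ alone on extract serves as the positive control for ADP-ribose detection. Labelled targets are detected by click chemistry with biotin–azide and immunoblot, using a Ponceau S-stained membrane as the loading control.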

WT-ARTD1 = assay: Auto-ADP-ribosylation by click conjugation to biotin-azide reporter, WT-ARTD1; assay type: biochemical, human; conditions: NAD+ analogue as substrate; up to 250 μM for 5-Et-6-a-NAD+
KA-ARTD6 = conditions: lysine to alanine mutant
KA-ARTD2 = assay: Auto-ADP-ribosylation, KA-ARTD2; assay type: biochemical, human; conditions: lysine to alanine mutant
WT-ARTD2 = assay: Auto-ADP-ribosylation, WT-ARTD2; assay type: biochemical, human; conditions: up to 250 μM
KA-ARTD1 = assay: Auto-ADP-ribosylation by click conjugation to biotin-azide reporter, KA-ARTD1; assay type: biochemical, human; conditions: NAD+ analogue as substrate; increasing concentrations
K903A ARTD1 (KA-ARTD1) = K903A ARTD1 (KA-ARTD1) (Homo sapiens, UniProt P09874, K903A); assay: Inhibition of ADP-ribose transfer to Histone H1 using 6-a-NAD+; assay type: biochemical
[2] = target: wild-type ARTD1 (WT-ARTD1) (Homo sapiens, UniProt P09874); assay: as above; assay type: biochemical
wild-type ARTD1 (WT-ARTD1), sequence (P09874 whole entry): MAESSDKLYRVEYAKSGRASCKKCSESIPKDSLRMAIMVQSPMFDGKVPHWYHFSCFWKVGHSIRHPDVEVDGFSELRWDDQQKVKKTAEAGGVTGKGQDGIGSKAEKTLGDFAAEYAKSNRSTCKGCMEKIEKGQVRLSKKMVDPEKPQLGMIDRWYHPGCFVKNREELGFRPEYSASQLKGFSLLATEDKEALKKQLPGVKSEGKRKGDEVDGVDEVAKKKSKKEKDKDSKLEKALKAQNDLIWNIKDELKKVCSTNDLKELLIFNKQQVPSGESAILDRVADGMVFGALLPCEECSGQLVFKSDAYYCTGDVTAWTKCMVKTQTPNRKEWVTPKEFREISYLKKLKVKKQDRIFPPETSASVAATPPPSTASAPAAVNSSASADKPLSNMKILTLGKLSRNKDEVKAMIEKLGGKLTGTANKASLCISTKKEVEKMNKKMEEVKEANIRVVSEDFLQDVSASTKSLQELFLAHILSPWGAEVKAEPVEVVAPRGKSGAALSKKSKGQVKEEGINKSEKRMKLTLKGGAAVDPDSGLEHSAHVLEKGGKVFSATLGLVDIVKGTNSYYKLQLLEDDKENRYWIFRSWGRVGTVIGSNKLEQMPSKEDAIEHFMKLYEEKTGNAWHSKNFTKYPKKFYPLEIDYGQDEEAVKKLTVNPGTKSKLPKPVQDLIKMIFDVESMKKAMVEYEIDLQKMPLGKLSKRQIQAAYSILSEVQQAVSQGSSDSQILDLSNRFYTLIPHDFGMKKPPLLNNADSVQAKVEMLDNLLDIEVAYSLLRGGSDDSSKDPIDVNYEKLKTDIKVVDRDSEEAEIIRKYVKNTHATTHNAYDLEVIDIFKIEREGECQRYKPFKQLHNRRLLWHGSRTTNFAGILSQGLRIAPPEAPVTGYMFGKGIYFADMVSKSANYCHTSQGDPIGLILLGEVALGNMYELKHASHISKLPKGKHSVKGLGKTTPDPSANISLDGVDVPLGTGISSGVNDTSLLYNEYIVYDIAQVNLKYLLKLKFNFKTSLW

K903A ARTD1 (KA-ARTD1), sequence (P09874 whole entry K903A): as the sequence (P09874 whole entry) above, with K903A counted along it

Compound | modification of WT-ARTD6 (WT-ARTD6) | protein labeling in nuclear extracts in the presence of KA-ARTD1 ([1]; 250 μM plus KA-ARTD1) | protein labeling in nuclear extracts, NAD+ analogue alone [1] | auto-ADPr (modification) of WT-ARTD1 (WT-ARTD1) | modification of KA-ARTD6 (KA-ARTD6) | modification of KA-ARTD2 (KA-ARTD2) | modification of WT-ARTD2 (WT-ARTD2) | auto-ADPr (modification) of KA-ARTD1 (KA-ARTD1) | IC50 (K903A ARTD1 (KA-ARTD1)) [µM] | selectivity for KA-ARTD1 over WT-ARTD1 (K903A ARTD1 (KA-ARTD1); ratio of IC50 values WT-ARTD1 / KA-ARTD1) [fold] | IC50 [2] [µM]
5-Et-6-a-NAD^+ | no modification | extensive labeling | no labeling was detected | no modification of WT-ARTD1 was detected | conferred sensitivity | conferred sensitivity | no modification | only mono-ADPr of KA-ARTD1; also recorded: resulted in auto-ADPr of KA-ARTD1 |  |  | 
6-alkyne-NAD^+ [6-a-NAD^+, reference compound] |  |  | labeling of several proteins | extensive poly-ADPr of WT-ARTD1 |  |  |  | only mono-ADPr of KA-ARTD1 |  |  | 
CCc1cncc(C(N)=O)c1 [5-ethyl-nicotinamide] |  |  |  |  |  |  |  |  | 165 ± 11 | 14 | 2360 ± 368
